Source: publication PMC2901992 (Bioorganic & medicinal chemistry letters, 2010)
Read-outs that look alike come from different tables or passages of the source.

Legend:
panel of 442 kinases [1] = conditions: cited from earlier work
Bcr-Abl (T315I) = Bcr-Abl (T315I) (Homo sapiens, UniProt P00519+P11274, T315I); test: Cellular antiproliferative activity on mutant Bcr-Abl-T315I-Ba/F3; type: cell-based; conditions: for Fold improvement relative to 3 against T315I mutant Bcr-Abl: relative to compound 3; for EC50: read-out: EC50 against T315I mutant
Procedure, shortened: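 Ba/F3 cells transformed with wild-type or T315I Bcr-Abl were tested for antiproliferative activity, with parental Ba/F3 cells tested alongside. The value is an EC50 from the cellular assay.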

Bcr-Abl (wt) = Bcr-Abl (wt) (Homo sapiens, UniProt P00519+P11274); test: Cellular antiproliferative activity on wtBcr-Abl-Ba/F3; type: cell-based; conditions: for Selectivity for Bcr-Abl dependent cellular growth: versus parental Ba/F3 cytotoxicity
panel of 442 kinases [2] = test: KINOMEscan kinase selectivity profiling; type: binding; conditions: 10 μM
[3] = carbonyl group at the 6-position

In the case of CCN1CCN(Cc2ccc(NC(=O)c3cccc(-c4ccc5nc(NC(=O)C6CC6)sc5n4)c3)cc2C(F)(F)F)CC1 [HG-7-85-01], the “Selectivity score S10” value (panel of 442 kinases [1]) is given as 0.056.
With CCN1CCN(Cc2ccc(NC(=O)c3ccc(C)c(C#Cc4ccc(NC(C)=O)nc4)c3)cc2C(F)(F)F)CC1 [Compound 4] the “Fold improvement relative to 3 against T315I mutant Bcr-Abl” value (Bcr-Abl (T315I)) was about 8 fold.
For CCN1CCN(Cc2ccc(NC(=O)c3ccc(C)c(C#Cc4ccc(NC(=O)C5CC5)nc4)c3)cc2C(F)(F)F)CC1 [Compound 5], the “Fold improvement relative to 3 against T315I mutant Bcr-Abl” value (Bcr-Abl (T315I)) was about 8 fold.
In the case of CCN1CCN(Cc2ccc(NC(=O)c3ccc(C)c(C#Cc4cnc5[nH]cnc5c4)c3)cc2C(F)(F)F)CC1 [Compound 14], the EC50 (Bcr-Abl (T315I)) is reported as under 100 nM.
For CCN1CCN(Cc2ccc(NC(=O)c3ccc(C)c(C#Cc4ccc(C(=O)NC)nc4)c3)cc2C(F)(F)F)CC1 [Compound 6], the “Fold less potent EC50 against T315I Bcr-Abl” value (Bcr-Abl (T315I); [3]) was 6 fold and the “Fold less potent EC50 against wild-type Bcr-Abl” value (Bcr-Abl (wt); [3]) was 6 fold.
With CCN1CCN(Cc2ccc(NC(=O)c3ccc(C)c(C#Cc4cnc5[nH]ccc5c4)c3)cc2C(F)(F)F)CC1 [Compound 12] the EC50 (Bcr-Abl (T315I)) was under 100 nM, the “Selectivity for Bcr-Abl dependent cellular growth” value (Bcr-Abl (wt)) was “up to 1000 fold” and the “Number of kinases with ambit score of less than 10% of the DMSO control” value (panel of 442 kinases [2]; panel of 442 kinases) was 203 kinases. The “Ambit score of kinase hits (% of the DMSO control)” value (panel of 442 kinases [2]; hits: ABL, ARG, BLK, PITSLRE, CRIK, FMS/CSFR, DDR1, EphA8, FGFR4, HPK1, JNK2, KIT, LOK, LYN, GCK, MUSK, MYO3B, p38α, p38β, PDGFRα, PDGFRβ, RET, RIPK1, SRC, TAO1, TAO2, TAO3, TIE2) was under 0.1%.
With CCN1CCN(Cc2ccc(NC(=O)c3ccc(C)c(C#Cc4cccnc4)c3)cc2C(F)(F)F)CC1 [Compound 3] the “Selectivity for Bcr-Abl dependent cellular growth” value (Bcr-Abl (wt)) was “up to 1000 fold”, the “Number of kinases with ambit score of less than 10% of the DMSO control” value (panel of 442 kinases [2]; panel of 442 kinases) was 193 kinases and the “Selectivity score S10” value (panel of 442 kinases [2]; panel of 442 kinases) was 0.427.
